The record followed here is ChEMBL document CHEMBL1142221, “Nootropic alpha7 nicotinic receptor allosteric modulator derived from GABAA receptor modulators” (Proc Natl Acad Sci U S A, 2007).

In experiment [1] the target is T1, Neuronal acetylcholine receptor; alpha4/beta2 (Homo sapiens) (UniProt P17787+P43681). The experiment is described as follows: Activation of human nAChR alpha-4-beta-2 expressed in Xenopus oocytes assessed as modulation of nicotine-induced current by measuring ratio of I/Imax current by two-electrode voltage-clamp method. The note with it: Oocyte. Format: cell-based. In a few lines: (§1)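 Oocytes injected with 0.005–50 ng mRNA per subunit (α4β2 and α3β4 at 1:1; α1β1γδ at 1:1:1:1; α7 and 5-HT3A single). Two-electrode voltage clamp at −70 mV, 3–14 days post-injection. Ca²⁺-free Ringer's with BaCl₂ replacing Ca²⁺ (pH 7.4) to limit Ca²⁺-activated Cl⁻ currents. Rapid linear-array application. Current expressed as I/I_max; concentration–effect data fit to a four-parameter logistic. For α7, agonist was fixed at EC₅.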

In experiment [2] the target is T2, Neuronal acetylcholine receptor subunit alpha-7 (Homo sapiens, UniProt P36544). The experiment is described as follows: Activation of human alpha-7 nAChR expressed in Xenopus oocytes assessed as modulation of nicotine-induced current by two-electrode voltage-clamp method. The experiment is classed as cell-based, Oocyte. In a few lines: as §1
T2 sequence (P36544 whole entry): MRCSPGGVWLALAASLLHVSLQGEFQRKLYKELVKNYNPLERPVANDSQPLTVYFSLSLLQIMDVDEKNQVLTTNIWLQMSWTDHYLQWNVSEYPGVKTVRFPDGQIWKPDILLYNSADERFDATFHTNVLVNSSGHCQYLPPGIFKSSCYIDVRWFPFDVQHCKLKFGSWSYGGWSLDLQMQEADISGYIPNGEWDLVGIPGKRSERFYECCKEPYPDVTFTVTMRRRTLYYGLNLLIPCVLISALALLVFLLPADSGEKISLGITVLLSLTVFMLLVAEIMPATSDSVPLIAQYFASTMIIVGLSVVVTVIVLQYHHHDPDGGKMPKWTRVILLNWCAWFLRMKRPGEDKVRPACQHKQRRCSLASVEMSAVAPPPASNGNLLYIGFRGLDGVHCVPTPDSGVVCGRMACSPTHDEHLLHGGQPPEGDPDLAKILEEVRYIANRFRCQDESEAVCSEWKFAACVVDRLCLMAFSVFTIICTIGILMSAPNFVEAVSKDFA
For orientation: Two-electrode voltage clamp is typically applied to oocytes expressing channels or transporters.

Experiment [3] has as its target T1, Neuronal acetylcholine receptor; alpha4/beta2 (Homo sapiens). The experiment is described as follows: Activity at human nAChR alpha4beta2 expressing Xenopus oocytes assessed as stimulation of nicotine-induced current at 10 uM by two-electrode voltage-clamp method. The experiment is classed as cell-based. To be noted: Oocyte. In a few lines:
as §1

The target of experiment [4] is GABA-A receptor; alpha-2/beta-3/gamma-2 (Homo sapiens) (UniProt P18507+P28472+P47869). The experiment is described as follows: Activation of human GABAA alpha-2-beta-3-gamma-2L receptor expressed in Xenopus oocytes assessed as modulation of GABA-induced current by measuring ratio of I/Imax current by two-electrode voltage-clamp method. To be noted: Oocyte.
Experiment [5] deals with T2, Neuronal acetylcholine receptor subunit alpha-7. The experiment is described as follows: Activation of human alpha-7 nAChR expressed in Xenopus oocytes assessed as modulation of nicotine-induced current by measuring ratio of I/Imax current by two-electrode voltage-clamp method. The experiment is classed as cell-based. The note with it: Oocyte. Put shortly:
as §1

The target in experiment [6] is T3, 5-hydroxytryptamine receptor 3A (Homo sapiens) (UniProt P46098).
T3 sequence (whole entry): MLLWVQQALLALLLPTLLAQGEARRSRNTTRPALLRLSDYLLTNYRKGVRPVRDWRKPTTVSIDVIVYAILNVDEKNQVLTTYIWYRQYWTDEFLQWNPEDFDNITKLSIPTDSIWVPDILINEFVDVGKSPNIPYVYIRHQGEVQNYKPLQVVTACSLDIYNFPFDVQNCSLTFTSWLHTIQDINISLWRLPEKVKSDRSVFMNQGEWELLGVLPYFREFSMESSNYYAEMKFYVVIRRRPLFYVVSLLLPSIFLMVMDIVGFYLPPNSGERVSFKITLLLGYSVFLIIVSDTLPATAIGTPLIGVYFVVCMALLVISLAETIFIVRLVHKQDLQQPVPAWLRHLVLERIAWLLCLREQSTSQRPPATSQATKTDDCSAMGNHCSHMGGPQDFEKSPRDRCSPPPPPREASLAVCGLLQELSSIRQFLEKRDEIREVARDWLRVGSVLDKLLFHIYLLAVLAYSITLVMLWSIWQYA
The experiment is described as follows: Activity at human 5HT3A receptor expressed in Xenopus oocytes assessed as stimulation of […] current at 10 uM by two-electrode voltage-clamp method. The experiment is classed as cell-based. The note with it: Oocyte. Put shortly:
as §1

Experiment [7] concerns the target T4, GABA-A receptor; alpha-2/beta-3/gamma-2 (Homo sapiens, UniProt P18507+P28472+P47869).
T4 sequence (P18507 whole entry): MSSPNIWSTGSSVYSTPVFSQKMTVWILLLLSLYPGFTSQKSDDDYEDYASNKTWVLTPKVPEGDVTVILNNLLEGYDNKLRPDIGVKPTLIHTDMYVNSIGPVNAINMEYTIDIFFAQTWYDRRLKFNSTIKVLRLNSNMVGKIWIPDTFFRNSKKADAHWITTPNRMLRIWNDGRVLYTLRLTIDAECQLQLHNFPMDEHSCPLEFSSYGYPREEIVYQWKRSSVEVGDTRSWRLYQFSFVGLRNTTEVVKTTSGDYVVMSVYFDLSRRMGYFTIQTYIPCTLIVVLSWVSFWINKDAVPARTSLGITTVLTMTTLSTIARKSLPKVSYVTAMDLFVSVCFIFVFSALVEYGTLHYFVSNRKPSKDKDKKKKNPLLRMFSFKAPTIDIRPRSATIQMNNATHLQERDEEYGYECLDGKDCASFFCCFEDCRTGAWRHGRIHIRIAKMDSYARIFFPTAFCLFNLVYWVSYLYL
T4 sequence (P28472 whole entry): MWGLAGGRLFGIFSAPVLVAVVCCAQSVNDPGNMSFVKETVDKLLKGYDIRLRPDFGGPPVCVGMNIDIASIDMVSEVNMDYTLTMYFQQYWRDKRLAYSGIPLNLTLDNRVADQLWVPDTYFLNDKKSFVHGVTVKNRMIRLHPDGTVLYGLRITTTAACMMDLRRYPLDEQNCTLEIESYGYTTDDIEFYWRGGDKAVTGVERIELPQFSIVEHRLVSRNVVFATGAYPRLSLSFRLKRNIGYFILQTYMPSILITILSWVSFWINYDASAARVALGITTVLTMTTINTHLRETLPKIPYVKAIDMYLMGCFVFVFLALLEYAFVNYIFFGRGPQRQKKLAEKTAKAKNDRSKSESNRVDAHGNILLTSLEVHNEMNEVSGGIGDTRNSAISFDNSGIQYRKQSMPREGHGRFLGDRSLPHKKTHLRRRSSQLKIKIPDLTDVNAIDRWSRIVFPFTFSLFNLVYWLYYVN
T4 sequence (P47869 whole entry): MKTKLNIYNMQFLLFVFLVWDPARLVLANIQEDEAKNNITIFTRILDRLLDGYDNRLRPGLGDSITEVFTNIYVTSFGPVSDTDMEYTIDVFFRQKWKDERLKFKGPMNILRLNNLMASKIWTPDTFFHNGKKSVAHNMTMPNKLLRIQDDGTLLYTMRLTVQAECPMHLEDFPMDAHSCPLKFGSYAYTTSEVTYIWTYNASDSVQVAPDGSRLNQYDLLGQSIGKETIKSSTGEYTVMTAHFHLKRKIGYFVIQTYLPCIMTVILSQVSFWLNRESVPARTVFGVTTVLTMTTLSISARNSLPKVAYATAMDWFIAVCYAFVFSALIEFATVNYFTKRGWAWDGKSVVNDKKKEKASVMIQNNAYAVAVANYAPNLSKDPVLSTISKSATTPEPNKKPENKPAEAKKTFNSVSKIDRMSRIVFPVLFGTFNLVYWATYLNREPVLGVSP
The experiment is described as follows: Activation of human GABAA alpha-2-beta-3-gamma-2L receptor expressed in Xenopus oocytes assessed as modulation of GABA-induced current by two-electrode voltage-clamp method.

Molecules are shown by their SMILES. The source made the active and inactive calls. The calls are words filed in the database; no cut-off is given here.

For orientation: EC50 means the concentration needed to bring the measured effect to its halfway point. Regarding `CCOC(=O)/C(=C\Nc1ccc(OCC)cc1)C(=O)c1ccccc1Cl`, the outcome in experiment [1], in experiment [3] and in experiment [6] was inactive. The half-maximal effective concentration (EC50) in experiment [2] was found to be 1800 nM; in experiment [7], 200 nM. In addition, the Ratio in experiment [4] is 0.93; in experiment [5], 0.86.
